Measurements taken from paper PMC5599134 (Structure (London, England : 1993), 2017).
Ends that are not written are not given here.

Legend:
[1] = molecular target: Snap25b (Synaptosomal-associated protein 25), wild type, full length (human) (UniProt P60880); experiment: ITC
Snap25b [2] = assay type: cell-based, human; conditions: HEK-293T, 100 μM 17-ODYA, 4 h, 37°C; Rhodamine-azide click; n=3
How it was run: (§1)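 HEK-293T cells (DMEM, 10% FBS, 37°C, 5% CO2) co-transfected with 2 μg GFP-DHHC17 (wild type or mutants) and 0.5 μg EGFP-Snap25b, cysteine-less C4A or empty vector, using PEI-max. At 24 h, cells given serum-free DMEM with 100 μM 17-ODYA for 4 h at 37°C, then lysed in dodecylmaltoside buffer. Click reaction with rhodamine azide/CuSO4/TCEP/TBTA for 1 h at room temperature. In-gel rhodamine fluorescence; anti-GFP and anti-Snap25b blots; bands quantitated.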

DHHC17 = experiment: Autoacylation of DHHC17 in 17-ODYA metabolic labeling; assay type: cell-based, human; conditions: HEK-293T, click chemistry
How it was run: as §1

Snap25b-WT [3] = experiment: In vitro palmitate transfer from NBD-palmitoyl-CoA to Snap25b; assay type: biochemical, human; conditions: both in absence and presence of purified Snap25b-WT
ANK17 domain of DHHC17 = molecular target: T1, ANK17 domain of DHHC17 (Homo sapiens, UniProt Q8IUH5); experiment: ITC titration of ANK17-WT with Snap25b species; assay type: binding; conditions: for effect of alanine mutation in Snap25b on binding to ANK17 (in words): ITC, ANK17-WT titrated into Snap25b mutants, 25°C, 1X PBS 1 mM DTT
T1 sequence (Q8IUH5 50-288): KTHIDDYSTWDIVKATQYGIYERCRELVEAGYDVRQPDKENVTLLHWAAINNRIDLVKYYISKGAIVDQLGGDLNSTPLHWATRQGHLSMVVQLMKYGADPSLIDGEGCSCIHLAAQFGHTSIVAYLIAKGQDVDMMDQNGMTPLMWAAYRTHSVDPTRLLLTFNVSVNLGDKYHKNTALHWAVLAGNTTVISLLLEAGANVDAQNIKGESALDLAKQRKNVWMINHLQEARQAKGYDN

Snap25b-WT [4] = experiment: Co2+ affinity pull-down of GFP-Snap25b-WT by DHHC17 mutants in HEK-293T cells; assay type: cell-based, human; conditions: 24 h co-transfection, Co2+ (Talon) pull down, gel-densitometry
[5] = molecular target: Snap25b_(111–120) peptide (human); experiment: ITC
[6] = molecular target: Snap25b-C4A (cysteine-less mutant), full length (human) (UniProt P60880); experiment: ITC
Snap25b [7] = conditions: palmitoylated enzyme intermediate; ref Greaves et al., 2017; cited from earlier work
Snap25b-WT [8] = experiment: ITC titration of ANK17 mutants into full-length Snap25b-WT; assay type: binding, human; conditions: ANK17 mutants titrated into Snap25b-WT, 25°C, 1X PBS 1 mM DTT
wild-type Htt = experiment: ITC titration of ANK17-W130A into MBP-Htt1–548; assay type: binding; conditions: titrated into MBP-Htt1–548, 25°C, 1X PBS 1 mM DTT
[9] = Size exclusion chromatography; assay type: physicochemical; conditions: Superdex-200
How it was run: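 His-tagged protein expressed in E. coli BL21(DE3)-Gold and Ni-NTA purified. Spun at 21000 × g for 20 min at 4°C, then about 200 μL injected onto Superdex-200. Column buffer was 50mM Tris-HCl, 50mM NaCl, 5% glycerol, 1mM DTT for crystallization, or 1X PBS pH 7.4 with 1 mM DTT for ITC. Peak fractions pooled.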

Molecule: ANK17-Y67A (domain or fragment)
- fold reduction of affinity against ANK17-WT [1]: 5 fold

Molecule: DHHC17: full length human DHHC17 palmitoyltransferase (NP_056151)
- S-acylation (palmitate transfer) of Snap25b (in words) (Snap25b [2]): readily transfers palmitate to Snap25b
- autoacylation (in words) (DHHC17): did not detect any autoacylation
- autopalmitoylation with or without Snap25b (in words) (Snap25b-WT [3]): does not appear to get autopalmitoylated to appreciable levels

Molecule: GVVASQPARV [Snap25b111–120]
- Kd (ANK17 domain of DHHC17): ~11 µM

Molecule: N100A: full length DHHC17 mutant N100A (GFP fusion)
- S-acylation (palmitate transfer) of Snap25b (in words) (Snap25b [2]): severely reduced levels of palmitoylation
- amount of Snap25b pulled down by DHHC17 mutant (in words) (Snap25b-WT [4]): largest decrease in affinity

Molecule: P117A: Snap25b alanine mutant P117A (GFP fusion in pull-down)
- effect of alanine mutation in Snap25b on binding to ANK17 (in words) (ANK17 domain of DHHC17): largest reduction in binding affinity
- effect of alanine mutation in Snap25b on binding to ANK17 (in words) (ANK17 domain of DHHC17; listed as Snap25b-P117A): showed only marginal heat of binding and we could not obtain any fitting of the integrated heats

Molecule: V113A: Snap25b alanine mutant V113A (GFP fusion in pull-down)
- effect of alanine mutation in Snap25b on binding to ANK17 (in words) (ANK17 domain of DHHC17): followed by the V113A and Q116A

Molecule: W130A: full length DHHC17 mutant W130A (GFP fusion)
- S-acylation (palmitate transfer) of Snap25b (in words) (Snap25b [2]): severely reduced levels of palmitoylation
- amount of Snap25b pulled down by DHHC17 mutant (in words) (Snap25b-WT [4]): largest decrease in affinity

Molecule: ankyrin repeat domain of Human DHHC17 (ANK17), wild type (domain or fragment)
- Kd [5]: 11 µM
- Kd [6]: 3000 nM

Molecule: mutation to phenylalanine: full length DHHC17 with W130 mutated to phenylalanine
- S-acylation (palmitate transfer) of Snap25b (in words) (Snap25b [2]): loss of function of W130A can be recovered

B1: DHHC17-C467S: mutation of the cysteine of DHHC domain to serine (protein, UniProt Q8IUH5 1-632, looked up, variant C467S)
Palmitoyltransferase ZDHHC17: MQREEGFNTKMADGPDEYDTEAGCVPLLHPEEIKPQSHYNHGYGEPLGRKTHIDDYSTWDIVKATQYGIYERCRELVEAGYDVRQPDKENVTLLHWAAINNRIDLVKYYISKGAIVDQLGGDLNSTPLHWATRQGHLSMVVQLMKYGADPSLIDGEGCSCIHLAAQFGHTSIVAYLIAKGQDVDMMDQNGMTPLMWAAYRTHSVDPTRLLLTFNVSVNLGDKYHKNTALHWAVLAGNTTVISLLLEAGANVDAQNIKGESALDLAKQRKNVWMINHLQEARQAKGYDNPSFLRKLKADKEFRQKVMLGTPFLVIWLVGFIADLNIDSWLIKGLMYGGVWATVQFLSKSFFDHSMHSALPLGIYLATKFWMYVTWFFWFWNDLNFLFIHLPFLANSVALFYNFGKSWKSDPGIIKATEEQKKKTIVELAETGSLDLSIFCSTCLIRKPVRSKHCGVCNRCIAKFDHHSPWVGNCVGAGNHRYFMGYLFFLLFMICWMIYGCISYWGLHCETTYTKDGFWTYITQIATCSPWMFWMFLNSVFHFMWVAVLLMCQMYQISCLGITTNERMNARRYKHFKVTTTSIESPFNHGCVRNIIDFFEFRCCGLFRPVIVDWTRQYTIEYDQISGSGYQLV
- S-acylation (palmitate transfer) of Snap25b (in words) (Snap25b [2]): does not show any appreciable transfer

B2: DHHC15: DHHC15 palmitoyl transferase (NM_144969), comparison enzyme (protein, UniProt Q96MV8 1-337, looked up)
Palmitoyltransferase ZDHHC15: MRRGWKMALSGGLRCCRRVLSWVPVLVIVLVVLWSYYAYVFELCLVTVLSPAEKVIYLILYHAIFVFFTWTYWKSIFTLPQQPNQKFHLSYTDKERYENEERPEVQKQMLVDMAKKLPVYTRTGSGAVRFCDRCHLIKPDRCHHCSVCAMCVLKMDHHCPWVNNCIGFSNYKFFLQFLAYSVLYCLYIATTVFSYFIKYWRGELPSVRSKFHVLFLLFVACMFFVSLVILFGYHCWLVSRNKTTLEAFCTPVFTSGPEKNGFNLGFIKNIQQVFGDKKKFWLIPIGSSPGDGHSFPMRSMNESQNPLLANEETWEDNEDDNQDYPEGSSSLAVETET
modifications: 10xHis tag
- palmitate transfer to Snap25b (in words) (Snap25b [7]): capable of transferring palmitate to a protein substrate such as Snap25b

B3: ANK17-W130A: ANK17 with alanine substitution at position W130 (protein, UniProt Q8IUH5 50-288, looked up, variant W130A)
chain: KTHIDDYSTWDIVKATQYGIYERCRELVEAGYDVRQPDKENVTLLHWAAINNRIDLVKYYISKGAIVDQLGGDLNSTPLHAATRQGHLSMVVQLMKYGADPSLIDGEGCSCIHLAAQFGHTSIVAYLIAKGQDVDMMDQNGMTPLMWAAYRTHSVDPTRLLLTFNVSVNLGDKYHKNTALHWAVLAGNTTVISLLLEAGANVDAQNIKGESALDLAKQRKNVWMINHLQEARQAKGYDN
modifications: ankyrin repeat domain
- effect of alanine mutation in ANK17 on binding to full-length Snap25b (in words) (Snap25b-WT [8]): showed only heat of dilution
- binding of ANK17 mutant to wild-type Htt (in words) (wild-type Htt): no discernible signs of binding to wild-type Htt

B4: ANK17: cytoplasmic ankyrin repeat domain of human DHHC17, residues K50 to D288 (protein, UniProt Q8IUH5 50-288, looked up, fragment)
chain: KTHIDDYSTWDIVKATQYGIYERCRELVEAGYDVRQPDKENVTLLHWAAINNRIDLVKYYISKGAIVDQLGGDLNSTPLHWATRQGHLSMVVQLMKYGADPSLIDGEGCSCIHLAAQFGHTSIVAYLIAKGQDVDMMDQNGMTPLMWAAYRTHSVDPTRLLLTFNVSVNLGDKYHKNTALHWAVLAGNTTVISLLLEAGANVDAQNIKGESALDLAKQRKNVWMINHLQEARQAKGYDN
modifications: ankyrin repeat domain
- size exclusion peak homogeneity (in words) [9]: homogenous and monodisperse peaks
